In the library only some 3.5% were active in any assay of this set; here they are far more common.
MrgX1 allo act – positive allosteric modulators of MrgX1, primary screen, HEK293 cells, Fluo-4 calcium flux | actives 0.63% (n = 310,000) | FDSS; stronger effect = higher value | Mas-related G-protein coupled receptor member X1 (Homo sapiens), Q96LB2 | AID 588675, 2011 | B-score at 10 µM;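 active means plate-corrected calcium response at least 3 library SD above typical, normal starting fluorescence, not activating the receptor alone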;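 further: compound read alongside a low EC10 to EC30 dose of BAM8-22 agonist; peak minus trough fluorescence over baseline measured at the second addition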
Target sequence (Q96LB2 whole entry, looked up): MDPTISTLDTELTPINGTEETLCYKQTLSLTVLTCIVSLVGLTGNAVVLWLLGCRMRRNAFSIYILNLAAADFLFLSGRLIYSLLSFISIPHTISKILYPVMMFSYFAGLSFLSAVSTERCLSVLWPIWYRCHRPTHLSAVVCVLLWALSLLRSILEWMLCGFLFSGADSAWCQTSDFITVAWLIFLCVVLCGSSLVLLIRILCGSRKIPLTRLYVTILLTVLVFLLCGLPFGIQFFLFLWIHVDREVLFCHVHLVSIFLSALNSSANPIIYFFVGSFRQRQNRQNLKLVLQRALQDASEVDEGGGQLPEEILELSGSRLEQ
RGS4 inh – RGS4 inhibitors, primary screen, cell-based, HEK293 M3R inducible RGS4, calcium flux | Regulator of G-protein signaling 4 (Homo sapiens), P49798 | Fluo-4 calcium flux; stronger effect = higher value; triggered by carbachol at its EC20 | B-score at 10 µM | actives 0.45% (n = 310,000) | AID 463165, 2010;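 active means B-score, a plate-corrected calcium signal, over three deviations above library mean, with baseline fluorescence within five deviations of library mean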;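 further: RGS4 expression induced by doxycycline in cells with stable M3 receptor; B-score is computed from the integrated fluorescence ratio over baseline after carbachol; higher B-score means a larger calcium signal and so more RGS4 inhibition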
Target sequence (P49798 whole entry, looked up): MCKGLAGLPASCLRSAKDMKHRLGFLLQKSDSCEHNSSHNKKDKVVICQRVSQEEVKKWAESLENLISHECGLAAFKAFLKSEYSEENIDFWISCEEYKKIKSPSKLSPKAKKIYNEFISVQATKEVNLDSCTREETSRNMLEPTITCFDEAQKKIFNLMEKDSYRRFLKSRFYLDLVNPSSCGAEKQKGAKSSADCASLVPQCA
MrgX1 agonist – agonists of human MrgX1 receptor, primary screen, HEK293 cells, Fluo-4 calcium flux | Mas-related G-protein coupled receptor member X1 (Homo sapiens), Q96LB2 | Fluo-4 calcium fluorescence, agonist mode; stronger effect = higher value | B-score at 10 µM | actives 0.44% (n = 310,000);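 active means calcium response B-score plate-corrected fluorescence ratio at least 3 library SD, with starting fluorescence B-score inside 5 SD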
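Material – MrgX1-expressing HEK293 cells · Input – 15,000 cells seeded per well · Dosing – compound as first of three additions · Times – overnight seeding, then 1 h dark dye loading · Measured by – kinetic Fluo-4 NW fluorescence of intracellular calcium · Read-out – B-scored fluorescence response ratio · Benchmarks – positive and negative control wells on each plate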
RGS4 pot – RGS4 potentiators or activators, primary screen, cell-based, HEK293 M3R inducible RGS4, calcium flux. carbachol calcium flux Fluo4; stronger effect = lower value. B-score at 10 µM. actives 0.92% (n = 310,000);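 active means B-score of the integrated calcium signal more than 4 SD below the library mean, with starting fluorescence not abnormally high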;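 further: negative B-score means reduced calcium response which marks RGS4 activation or potentiation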
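System – HEK293 FlpIn-TREx cells, stable M3R, doxycycline-inducible RGS4 · Reagent – ECmax carbachol challenge · Times – compound preincubation 20 min at room temperature before agonist · Technique – Fluo4 fluorescence kinetic imaging of calcium · Measure – B score of integrated Fluo4 ratio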
MrgX1 antag – antagonists of human MrgX1 receptor, primary screen, HEK293 cells, Fluo-4 calcium flux. AID 588676, 2011. Mas-related G-protein coupled receptor member X1 (Homo sapiens), Q96LB2. BAM8-22 antagonism; stronger effect = lower value. B-score at 10 µM. actives 1.3% (n = 310,000);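 active means calcium-response B-score plate-corrected more than 3 library SD below zero, starting fluorescence within 5 deviations, no agonist response on first addition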;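 further: peak minus trough fluorescence over baseline after final BAM8-22 challenge near maximal dose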
* hit, by the source's call.

Screening CC1CCN(CCc2nc3ccccc3[nH]2)CC1 returned MrgX1 allo act inactive, RGS4 inh inactive, MrgX1 agonist inactive, RGS4 pot inactive and MrgX1 antag inactive.
Cc1cc(OC(=O)c2ccco2)c2c3c(c(=O)oc2c1)CCCC3 was read as MrgX1 allo act inactive, RGS4 inh inactive, MrgX1 agonist inactive, RGS4 pot inactive and MrgX1 antag inactive.
Screening Cc1cc(OC(=O)N(C)C)nc(-c2ccc(C)c(Cl)c2)n1 returned MrgX1 allo act inactive, RGS4 inh inactive, MrgX1 agonist inactive, RGS4 pot inactive and MrgX1 antag inactive.
Screening CCOc1cc2c(cc1OCC)-n1cccc1C(c1ccc(F)c(OC)c1)NC2 (stereo not drawn) returned MrgX1 allo act inactive, RGS4 inh inactive, MrgX1 agonist inactive, RGS4 pot inactive and MrgX1 antag inactive.
O=C(c1ccc2c3c(cccc13)CC2)C1CCCN(CC2CC2)C1 (stereo not drawn) was read as MrgX1 allo act inactive, RGS4 inh inactive, MrgX1 agonist inactive, RGS4 pot inactive and MrgX1 antag inactive.
`CCN1C(=O)NC(=O)/C(=C\c2cn(CC(=O)N3CCCC3)c3ccccc23)C1=O` gave MrgX1 allo act inactive, RGS4 inh inactive, MrgX1 agonist inactive, RGS4 pot inactive and MrgX1 antag inactive.
For C=C(C=O)C[C@@H]1C[C@H](O)C2OC3C[C@]4(C)OC5/C=C\CC6OC7C(CC=CCC6OC5CCCC4OC3CC2O1)OC1CC2OC3CC(=O)OC3C[C@@H](C)C[C@@]2(C)OC1C[C@@H]7C (stereo partly drawn) the results were RGS4 inh inactive and RGS4 pot -9.7*.
CCCCCCN1CCN(c2ccc(Cl)cc2)CC1 was read as MrgX1 allo act inactive, RGS4 inh inactive, MrgX1 agonist inactive, RGS4 pot inactive and MrgX1 antag inactive.
COc1ccc(C(=O)C2CCCN(CCO)C2)c(C)c1 (stereo not drawn) was read as MrgX1 allo act inactive, RGS4 inh inactive, MrgX1 agonist inactive, RGS4 pot inactive and MrgX1 antag inactive.
For CC(C)[N+]12CCC(CC1)C(C(O)(c1ccccc1)c1ccccc1)C2 (stereo not drawn) the results were MrgX1 allo act inactive, RGS4 inh inactive, MrgX1 agonist inactive, RGS4 pot -8.4* and MrgX1 antag inactive.
Screening COc1cc(/C=C/c2nc3ccccc3c(=O)n2-c2cccc(O)c2)ccc1O returned MrgX1 allo act inactive, RGS4 inh inactive, MrgX1 agonist inactive, RGS4 pot inactive and MrgX1 antag inactive.
For C[N+]12CCC(CC1)C(C(O)(c1cccc(Cl)c1)c1cccc(Cl)c1)C2 (stereo not drawn) the results were MrgX1 allo act inactive, RGS4 inh inactive, MrgX1 agonist inactive, RGS4 pot -9.2* and MrgX1 antag inactive.
CCOC(=O)C1(CCc2ccccc2)CCN(C2CCSCC2)CC1 was read as MrgX1 allo act inactive, RGS4 inh inactive, MrgX1 agonist inactive, RGS4 pot inactive and MrgX1 antag inactive.
For Cn1cc(/C=C2\C(=O)NC(=O)N(c3ccccc3)C2=O)c2ccccc21 the results were MrgX1 allo act inactive, RGS4 inh inactive, MrgX1 agonist inactive, RGS4 pot -7.8* and MrgX1 antag inactive.
CN1CCN(Cc2ccccc2Sc2ccccc2)CC1 was read as MrgX1 allo act inactive, RGS4 inh inactive, MrgX1 agonist inactive, RGS4 pot -8.2* and MrgX1 antag inactive.
For Cc1ccc2c(c1)C1CN(C)CCC1N2C(=O)c1cn(-c2ccccc2)nc1-c1ccccc1 (stereo not drawn) the results were MrgX1 allo act inactive, RGS4 inh inactive, MrgX1 agonist inactive, RGS4 pot inactive and MrgX1 antag inactive.
CC(=O)c1ccc2c(c1)C1C(Cl)C(Sc3ccccc3[N+](=O)[O-])CC1C(c1ccccc1[N+](=O)[O-])N2 (stereo not drawn) was read as MrgX1 allo act inactive, RGS4 inh inactive, MrgX1 agonist inactive, RGS4 pot -7.9* and MrgX1 antag inactive.
`c1ccc2c(c1)Sc1ccccc1N2CC1CN2CCC1CC2` (stereo not drawn) gave MrgX1 allo act inactive, RGS4 inh inactive, MrgX1 agonist inactive, RGS4 pot inactive and MrgX1 antag inactive.
Screening CN1CCN(c2cccc3c2C(=O)c2ccccc2C3=O)CC1 returned RGS4 inh inactive and RGS4 pot inactive.
For CC/C(=N\N1CCCCCC1)c1c(O)n(-c2ccc(C)cc2)c(=O)[nH]c1=O the results were MrgX1 allo act 11*, RGS4 inh inactive, MrgX1 agonist inactive, RGS4 pot inactive and MrgX1 antag inactive.
COC(=O)C1=CCCN(C)C1 was read as MrgX1 allo act inactive, RGS4 inh inactive, MrgX1 agonist 57*, RGS4 pot inactive and MrgX1 antag inactive.
COc1ccc(CN2C(=O)NC(=O)/C(=C\c3cccc(OC)c3OC)C2=O)cc1 was read as MrgX1 allo act inactive, RGS4 inh inactive, MrgX1 agonist inactive, RGS4 pot inactive and MrgX1 antag -5.5*.
Screening O=C1C(=O)c2cccc3cccc1c23 returned MrgX1 allo act inactive, RGS4 inh inactive, MrgX1 agonist 27*, RGS4 pot inactive and MrgX1 antag inactive.
O=[N+]([O-])c1cc(O)c(O)c([N+](=O)[O-])c1 was read as MrgX1 allo act inactive, MrgX1 agonist inactive and MrgX1 antag -5.4*.
For CC[N+]12CCC(CC1)C(=C(c1ccccc1)c1ccccc1)C2 the results were MrgX1 allo act inactive, RGS4 inh inactive, MrgX1 agonist inactive, RGS4 pot -10* and MrgX1 antag inactive.
`Cc1ccc(NP(=O)(Oc2ccccc2F)Oc2ccccc2F)cc1` gave MrgX1 allo act inactive, RGS4 inh inactive, MrgX1 agonist inactive, RGS4 pot inactive and MrgX1 antag -6.7*.
For Cc1ccc(-n2cc(CNC(C)Cc3cnccn3)c(-c3cccc(C)c3)n2)cc1 (stereo not drawn) the results were MrgX1 allo act inactive, RGS4 inh inactive, MrgX1 agonist inactive, RGS4 pot inactive and MrgX1 antag inactive.
For CCOC(=O)C1(c2ccccc2)CCN(CCC(C#N)(c2ccccc2)c2ccccc2)CC1 the results were MrgX1 allo act inactive, RGS4 inh inactive, MrgX1 agonist inactive, RGS4 pot inactive and MrgX1 antag inactive.
`FC(F)(F)c1ccc2c(c1)N(CCCN1CCN(CCCl)CC1)c1ccccc1S2` gave MrgX1 allo act inactive, RGS4 inh inactive, MrgX1 agonist inactive, RGS4 pot -8.9* and MrgX1 antag inactive.

Assay outcomes (PubChem)
